Laboratory results: article PMC10401000 (Proceedings of the National Academy of Sciences of the …, 2023)

How the values were obtained:
HASM cells = assay: Magnetic twisting cytometry, HASM cell stiffness; type: cell-based, human; details: 10 μM ISO
Procedure, shortened: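 Magnetic twisting cytometry: integrin-anchored beads on serum-deprived, post-confluent HASM cells from nonasthma donors, plated at 30,000 cells/cm² on collagen I and kept serum-free for 24 h. Cells were pretreated ± 1 μM test compound for 30 min. […] Stiffness was normalized to each cell's baseline; linear mixed-effect model on log data; 463 to 473 cells.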

β2AR = details: cited from earlier work

Compound	time to peak relaxation (HASM cells)	allosteric modulator activity at the β2AR (β2AR)
CC(C)NCC(O)c1ccc(O)c(O)c1 (centres unmarked) [ISO, isoproterenol]	4 to 5 min	–
Nc1nc(Nc2ccccc2)nc2ccc(Br)cc12 [AS408]	–	NAM for both ISO-mediated cAMP production and β-arrestin recruitment
